Bioassay records (PubChem BioAssay)
PAFAH1B2 inh: blocks human PAF acetylhydrolase 1b catalytic subunit 2; P68402; recombinant PAFAH1B2, FP-rhodamine activity probe, fluorescence polarization; inhibition, % at 3.39 µM; 340,000 compounds, 1.2% hits; AID 492953;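 active means inhibition above the mean of all tested compounds plus 3 SD, cut at about 24% in these data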
RBBP9 inh: blocks human serine hydrolase RBBP9; 220,000 compounds, 0.2% hits; recombinant RBBP9, FP-Rh probe fluorescence polarization; O75884; inhibition, % at 7.94 µM;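 active means inhibition above the campaign mean of all tested compounds plus 3 SD, cut at about 14% in these data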
Target sequence (O75884 whole entry, looked up): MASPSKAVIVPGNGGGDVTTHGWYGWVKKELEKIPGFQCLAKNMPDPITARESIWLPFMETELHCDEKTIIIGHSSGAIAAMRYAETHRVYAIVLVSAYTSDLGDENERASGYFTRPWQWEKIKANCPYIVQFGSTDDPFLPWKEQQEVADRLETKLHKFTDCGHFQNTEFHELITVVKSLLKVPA
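Measured by: FP readout at 525/598 nm; material: recombinant human RBBP9; also added: Serine-hydrolase probe FP-Rh, 375 nM pre-mixing; medium: Tris buffer pH 8.0, NaCl, Pluronic; replication: one well per compound; doses: one concentration, 7.94 µM nominal, 0.794% DMSO; timing: preincubation 30 min plus labeling 45 min at 25 °C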
PAFAH1B3 FP inh: PAFAH1B3 (human) inhibition; Q15102; 340,000 compounds, 0.28% hits; inhibition, % at 3.39 µM; recombinant PAFAH1B3, FP-rhodamine probe, fluorescence polarization; AID 492972;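 active means inhibition above the screen-wide average of all tested compounds plus 3 SD, cut at about 25% in these data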
pPAFAH FP inh: inhibitors of human plasma PAF acetylhydrolase (pPAFAH); recombinant pPAFAH, FP-rhodamine probe fluorescence polarization; Q13093; inhibition, % at 3.39 µM; 330,000 compounds, 1.5% hits;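 active means inhibition above the mean inhibition across the screen plus 3 SD, cut at about 25% in these data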;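 further: inhibitors block binding of the rhodamine activity-based probe so polarization drops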
Target sequence (Q13093 whole entry, looked up): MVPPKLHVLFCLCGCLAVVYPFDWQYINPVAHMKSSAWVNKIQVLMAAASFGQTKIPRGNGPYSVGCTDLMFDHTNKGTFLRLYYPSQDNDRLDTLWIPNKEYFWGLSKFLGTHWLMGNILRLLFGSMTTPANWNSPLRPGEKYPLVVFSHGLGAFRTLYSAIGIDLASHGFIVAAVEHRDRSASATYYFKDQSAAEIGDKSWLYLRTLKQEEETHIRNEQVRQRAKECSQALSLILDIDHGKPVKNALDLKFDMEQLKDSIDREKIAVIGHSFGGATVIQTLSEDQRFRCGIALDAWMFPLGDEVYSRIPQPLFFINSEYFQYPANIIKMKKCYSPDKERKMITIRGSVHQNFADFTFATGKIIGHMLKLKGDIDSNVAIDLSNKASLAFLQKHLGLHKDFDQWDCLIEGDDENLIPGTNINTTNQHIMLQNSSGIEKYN
PAFAH2 FP inh: PAFAH2 (human) inhibition | Q99487 | recombinant PAFAH2, FP-rhodamine activity probe, fluorescence polarization | inhibition, % at 3.39 µM | 340,000 compounds, 0.99% hits;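 active means inhibition above the mean over all tested compounds plus 3 SD, cut at about 30% in these data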;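 further: inhibitors block probe labeling of enzyme so polarization drops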
A number is an active result; . = inactive; / = not tested or not shown. In the library only some 2.7% were active in any assay of this set; here they are far more common.

SMILES | PAFAH1B2 inh | RBBP9 inh | PAFAH1B3 FP inh | pPAFAH FP inh | PAFAH2 FP inh
CN(C)S(=O)(=O)c1cccc(NC(=O)c2cccc(S(=O)(=O)N3CCCCCC3)c2)c1 | . | / | . | / | .
COC(=O)C1=C(CSc2nc3c(cc2C#N)CN(C)CC3)OC(N)=C(C#N)C1c1ccc(F)cc1 (stereo unspecified) | . | . | . | 26 | .
COc1ccc(/C=N\NC(=O)COc2ccc(C(C)(C)C)cc2)cc1Cn1nc(C)cc1C | . | . | . | . | .
COc1ccc(C(=O)CSc2ccc(-c3ccco3)nn2)cc1 | . | . | . | . | .
O=c1cc(-c2ccc(O)c(O)c2)oc2cc(O)cc(O)c12 | 34 | / | 39 | . | .
N#Cc1c(N)nc2c3c(sc(=N)c2c1N)NC(=O)CC3c1c(F)cccc1Cl (stereo unspecified) | . | . | . | 27 | .
Cc1ccccc1NS(=O)(=O)c1ccc(C(=O)NCC(c2ccco2)N(C)C)cc1 (stereo unspecified) | . | / | . | 30 | .
C[C@H](CO)N1C[C@H](C)[C@@H](CN(C)C(=O)Nc2ccc(C(F)(F)F)cc2)Oc2c(NC(=O)CCC(F)(F)F)cccc2C1=O | 28 | / | . | . | .
Oc1ccc(/C=N/n2c(COc3ccccc3)n[nH]c2=S)cc1O | . | / | . | . | .
CCCc1cc(=O)[nH]c(SCC(=O)N(CCOC)c2c(N)n(Cc3ccccc3)c(=O)[nH]c2=O)n1 | . | / | . | . | .
CN(C)CCCNc1ncnc2c1c(-c1ccccc1)cn2-c1ccccc1 | . | / | . | . | .
Cc1cccc(C)c1NC(=O)COC(=O)c1cccnc1 | . | . | . | . | .
Cc1cccc(NS(=O)(=O)c2ccc3c(c2)CCC(=O)N3)c1 | . | / | . | 28 | .
CC(C)(C)c1c(Cl)c(O)c(-c2ccccc2)c(=O)n1-c1ccccc1 | / | . | / | / | /
CC1CCCN(C(=O)C2CCN(S(=O)(=O)c3cccc4nonc34)CC2)C1 (stereo unspecified) | . | / | . | . | .
CN(CCCC(=O)N1CCCC(C(N)=O)C1)S(=O)(=O)c1ccc(F)cc1 (stereo unspecified) | . | / | . | . | .
COc1ccc(C(O)P(=O)(OCC(C)C)OCC(C)C)c(OC)c1 (stereo unspecified) | . | . | . | . | .
CCc1nc2ccc(C(=O)N(C)CC(=O)Nc3cccc(F)c3)cc2nc1CC | . | / | . | . | .
O=C(NCc1n[nH]c(=S)n1-c1ccc(Br)cc1)c1ccc(S(=O)(=O)N2CCCCC2)cc1 | 30 | / | . | . | .
CCc1c(C(C)O)oc2ccc3c(C)cc(=O)oc3c12 (stereo unspecified) | / | . | / | / | /
CCc1ccc(/C=C2/Sc3ccccc3N(CC(=O)NCC3CCCO3)C2=O)cc1 (stereo unspecified) | . | / | . | . | .
O=C1C(Cl)=C(NCCCO)C(=O)c2ccccc21 | . | . | . | . | .
COc1ccc(OCc2cccc(C(=O)Nn3cc([N+](=O)[O-])cn3)c2)cc1 | 29 | . | . | . | .
O=S(=O)(Nc1ccccc1-c1ccccc1)c1ccccc1 | 26 | / | . | / | .
O=C(OCc1c(Cl)cccc1Cl)c1ccncc1 | . | . | . | 27 | .
SMILES | PAFAH1B2 inh | RBBP9 inh | PAFAH1B3 FP inh | pPAFAH FP inh | PAFAH2 FP inh
CN(C(=O)COC(=O)c1ccc(CN2CCCC2=O)cc1)c1ccccc1 | . | / | . | . | .
O=C(NNC(=O)C1CCN(S(=O)(=O)c2ccc(Cl)cc2)CC1)c1ccc(Cl)cc1 | . | . | . | . | .
COc1cc(/C=C/C(=O)OCC(=O)NCCCc2ccccc2)cc(OC)c1OC | . | / | . | . | .
O=C1C=C(Nc2cccc3cccnc23)c2ccccc2C1=O | . | / | . | 33.6 | .
Cn1c2c(c3ccccc31)CCN1CCC[C@]21c1ccccc1 | . | / | . | . | .
CCCN(CCC)c1nc(Cl)nc(NCc2ccco2)n1 | . | . | . | 26 | .
Cc1ccc(S(=O)(=O)N2CCCCC2)cc1NC(=O)CSc1nnc(C2CC2)n1C | . | / | . | . | .
COc1cccc(NC(=O)COC(=O)CCC2CCCC2)c1 | . | / | . | 27.7 | .
O=[N+]([O-])c1ccc(Cl)c(-c2ccc(/C=N/c3c(-c4ccco4)nc4ccccn34)o2)c1 | . | . | . | . | .
Cc1ccc(N=C(NO)c2nonc2N)c(C)c1 | . | . | . | . | .
COc1ccc(Cn2c(CCCO)nc3ccccc32)cc1OC | . | . | . | . | .
Cc1ccc(/C=C/C(=O)OCC(=O)Nc2cccnc2Cl)o1 | . | / | . | . | .
NC(=O)COn1c(SCC(N)=O)nc2ccccc2c1=O | . | . | . | . | .
COc1ccccc1C(=O)OCC(=O)Nc1ccc(Cl)cn1 | . | . | . | . | .
O=C1C(SCCO)=C(SCCO)C(=O)c2ccccc21 | 46 | / | 47 | . | 50
COC(=O)c1sc(-c2ccc(C(C)(C)C)cc2)cc1NC(=O)CCC(=O)O | / | . | / | 26.1 | /
Cc1ccc(-c2cc(-c3ccco3)c3c(N)c(C(=O)NN)oc3n2)cc1 | . | . | . | 31.9 | .
O=C1C=CC(=O)N1c1cccc(-c2ccccc2)c1 | . | . | . | 26.9 | .
O=C(NCC(c1ccco1)N1CCCCC1)c1cccc(NS(=O)(=O)c2ccc(Br)cc2)c1 (stereo unspecified) | 30 | / | . | . | .
Cc1ccc2[nH]c(C(=O)O)c(NC(=O)[C@@H]3C[C@@H]3c3ccccc3)c2c1 | 31 | . | . | . | .
O=C(O)CN1C(=O)/C(=C\c2cccc(OCc3ccccc3F)c2)SC1=S | . | / | . | . | .
Oc1c(Br)cc(/C=N/n2c(-c3ccccc3)n[nH]c2=S)c(Br)c1O | / | / | / | 88 | /
O=C(NCC(c1ccco1)N1CCCCC1)c1ccc(COc2ccc(Cl)cc2)cc1 (stereo unspecified) | 31 | / | . | / | .
CC(C)N(C(=O)CSc1nc2ccccc2n1-c1ccccc1)C(C)C | . | . | . | 32 | .
Cn1cnnc1SCc1ccc(-c2ccc(Br)cc2)o1 | . | . | . | 26.3 | .
SMILES | PAFAH1B2 inh | RBBP9 inh | PAFAH1B3 FP inh | pPAFAH FP inh | PAFAH2 FP inh
Cc1c(C)c(C)c(C(=O)c2ccc(NC(=O)c3ccccc3C(=O)O)cc2)c(C)c1C | 109 | / | 141 | . | 167
N#Cc1c(Cl)cccc1Oc1ccc(S(=O)(=O)Nc2ccccc2)cc1 | / | . | / | 26 | /
Cc1ccc(C(=O)N/N=C/c2cn(Cc3ccccc3)c3ccccc23)cn1 | . | . | . | . | .
CCN1CCN(CCNC(=O)c2ccc(/C=C3\Sc4ccccc4N(Cc4ccccc4F)C3=O)cc2)CC1 | . | . | . | 25 | .
COc1cccc(C(=O)NCC(=O)N2CCC3(CC2)NCCc2[nH]cnc23)c1 | . | / | . | . | .
N/C(=N/OC(=O)c1ccccc1Cl)c1ncc([N+](=O)[O-])s1 | 26 | . | . | . | .
NC(=O)c1ccc(NC(=O)CSc2nncn2-c2ccccc2)cc1 | . | / | . | . | .
O=C(Nc1ccc(N2CCN(C(=O)c3ccco3)CC2)cc1)c1cccnc1Cl | . | . | . | . | .
COc1cccc(/C=N/NC(=O)c2oc3nc(-c4ccccc4)cc(-c4ccco4)c3c2N)c1 | . | . | . | . | .
COc1cc(NC(=O)C[n+]2ccc(C(=O)c3ccccc3)cc2)cc(OC)c1 | . | / | . | . | .
Cc1ccc(NS(=O)(=O)c2ccc3oc(=O)ccc3c2)cc1Cl | . | / | . | . | .
